Screening results from PubChem.
PGC1a acetyl inh: lowers PGC1a acetylation signal in U2OS cells. 350,000 tested, 0.17% active. inhibition, % at 15.6 µM. AlphaScreen anti-acetyl-lysine; with virally co-expressed GCN5 acetyltransferase. AID 651687;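 active = every replicate shows inhibition of at least 40%; inconclusive = mean inhibition at least 40% but some replicate below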;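 also: 0% = neutral control wells and 100% = positive control wells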
Cneo AK release: Cryptococcus neoformans lysis via adenylate kinase release; C. neoformans lysis, adenylate kinase release luminescence, 4 h; normalised: neutral wells 0, clomiphene wells 100; AID 651654; lysis activity, % at 15 µM; 360,000 tested, 0.2% active;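 active = mean lysis activity across replicates of at least 80%, whatever share of replicates individually reach that level; inactive = mean lysis activity below 80%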
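Test system: log-phase Cryptococcus neoformans yeast cells; Quantity: yeast cell density of 5 × 10^6 cells/mL; Buffer or medium: YPD; Doses: single compound concentration per well; Timing: 4 h at 37 °C static, read 1 h later; Measured by: AK luminescence; Read-out basis: lysis from increased AK signal; Control set: Clomiphene as positive control.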
MITF TRPM1 HTS: MITF TRPM1 promoter activation in melanoma cells; SK-MEL-5 TRPM1-promoter luciferase, 24 h; % of positive control, neutral wells = 0; activation, % at 12.5 µM; 300,000 tested, 0.75% active; AID 588334;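 active = mean activation of at least 80% with every replicate also reaching 80%; inconclusive = mean reaches 80% but some replicate falls short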;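 also: 0% = neutral control wells and 100% = parthenolide positive control wells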
Wnt act: activates Wnt/beta-catenin signaling in a reporter cell assay. activator, plate reader. activation, % at 9.35 µM. 300,000 tested, 1.2% active. AID 743398; in the data active = activation above about 30%, passing the limit was not always enough; inconclusive = no clear call, values can overlap the other calls;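 also: 0% = neutral control wells and 100% = positive control wells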
Starred values were filed as active, the others as inactive. Hits are enriched below; roughly 1.5% of the tested compounds scored in any of these assays.

Results for Cc1noc(C)c1NC(=O)N(C)C[C@H]1Oc2ccc(NS(=O)(=O)c3cn(C)cn3)cc2CC(=O)N([C@H](C)CO)C[C@H]1C ?
PGC1a acetyl inh: 4.9; Cneo AK release: 102.4*

What do the screens show for `O=[N+]([O-])c1ccc2nc(N3CCCC3)sc2c1`?
PGC1a acetyl inh: -0.5; Cneo AK release: 0.1; MITF TRPM1 HTS: inconclusive; Wnt act: 14.3

What do the screens show for `CCC(=O)N[C@@H]1CC[C@H](CCn2cc(-c3cccc(OC)c3)nn2)O[C@H]1CO`?
PGC1a acetyl inh: -1.4; Cneo AK release: 0.2

What do the screens show for `Cc1ccc(-n2nnc3ccccc3c2=O)cc1C`?
PGC1a acetyl inh: -1.3; Cneo AK release: 1.1; MITF TRPM1 HTS: 86.0*

What do the screens show for `CC(=O)NN1C(=O)/C(=C\c2ccc(O)cc2)SC1=S`?
PGC1a acetyl inh: -3.4; Cneo AK release: -0.3; MITF TRPM1 HTS: -3.5; Wnt act: 0.3

How did COc1cccc(-c2cn(CC[C@@H]3CC[C@@H](NC(C)=O)[C@H](CO)O3)nn2)c1 do in these assays?
PGC1a acetyl inh: -40.5; Cneo AK release: 113.5*

Results for O=C(N/N=C\c1ccco1)Nc1cccc(Cl)c1 ?
MITF TRPM1 HTS: 64.0; Wnt act: 48.3*

How did C[C@H](CO)N1C[C@H](C)[C@H](CN(C)C(=O)Nc2ccc3c(c2)OCCO3)OCc2cn(nn2)CCCC1=O do in these assays?
PGC1a acetyl inh: -1.3; Cneo AK release: -13.3

Results for COc1ccc(-c2ccc3c(c2)O[C@H](CN(C)C)[C@@H](C)CN([C@@H](C)CO)S3(=O)=O)cc1 ?
PGC1a acetyl inh: -3.9; Cneo AK release: 2.5

How did CC(C)c1nc2sc3c(NCc4ccco4)ncnc3c2c2c1COC(C)(C)C2 do in these assays?
PGC1a acetyl inh: 59.4*; MITF TRPM1 HTS: 1.2; Wnt act: -2.4

Results for O=C(/C=C/c1ccc(O)c(O)c1)c1ccccc1O ?
PGC1a acetyl inh: 17.0; Cneo AK release: -4.8; MITF TRPM1 HTS: 65.0; Wnt act: 46.6*

Results for Cc1ccc(S(=O)(=O)N2CCCC2)cc1C(=O)O ?
PGC1a acetyl inh: 59.1*; Cneo AK release: 0.5; Wnt act: 0.8

How did C(=C\c1ccccc1)/CSc1ccccn1 do in these assays?
MITF TRPM1 HTS: 108.5*; Wnt act: 54.4*

Results for O=C(Nc1cccc(-c2nnc(-c3ccccc3)o2)c1)C1CC1 ?
PGC1a acetyl inh: -9.2; Cneo AK release: 1.4; MITF TRPM1 HTS: 66.1; Wnt act: 2.4

Results for O=C(CNC(=O)c1ccccc1F)c1ccccc1 ?
Cneo AK release: -2.4; Wnt act: 38.0*

What do the screens show for `O=C(CN1CCOCC1)N1CCCCN2[C@@H](CO)[C@@H](c3ccc(C#Cc4ccccc4)cc3)[C@@H]2C1`?
PGC1a acetyl inh: 4.5; Cneo AK release: -0.6

How did COc1cccc(-c2ccc3c(c2)[C@H]2[C@H](CCN2C(=O)Cc2ccncc2)[C@H](CO)N3C)c1 do in these assays?
PGC1a acetyl inh: -24.8; Cneo AK release: 90.9*

How did Cc1nc2ccccc2n1CC(O)COc1ccccc1Cl (configuration not stated) do in these assays?
PGC1a acetyl inh: 1.5; Cneo AK release: -0.1; MITF TRPM1 HTS: -7.3; Wnt act: 37.1*

How did C[C@@H]1CN([C@@H](C)CO)C(=O)c2cc(C#Cc3cccc(F)c3)cnc2O[C@@H]1CN(C)C(=O)C1CCCCC1 do in these assays?
PGC1a acetyl inh: -2.4; Cneo AK release: 11.7

Results for CCCOc1ccc(/C=N/Nc2ccccn2)cc1OC ?
PGC1a acetyl inh: -3.9; Cneo AK release: -2.1; MITF TRPM1 HTS: 90.9*; Wnt act: 5.3

Results for CCOC(=O)c1ccc(Nc2ncnc3ccc(C)cc23)cc1 ?
PGC1a acetyl inh: -3.6; Cneo AK release: -1.4; MITF TRPM1 HTS: -5.3

Results for Cc1ccc(C(=O)c2sc3nsc(C)c3c2N)cc1 ?
PGC1a acetyl inh: -8.9; MITF TRPM1 HTS: 46.7

Results for S=C(c1ccc(-c2ccc(Cl)cc2)o1)N1CCCCC1 ?
PGC1a acetyl inh: -3.2; Cneo AK release: -5.0; MITF TRPM1 HTS: 82.8*

Results for C[C@@H]1CN([C@@H](C)CO)C(=O)c2cc(NC(=O)c3ccccc3)ccc2O[C@@H](C)CCCCO[C@H]1CN(C)C(=O)c1ccccc1 ?
PGC1a acetyl inh: 4.2; Cneo AK release: -1.1

Results for CO[C@@H]1CN(C)C(=O)c2cc(NS(=O)(=O)c3cn(C)cn3)ccc2OC[C@H](C)N(CCC(F)(F)F)C[C@H]1C ?
PGC1a acetyl inh: 9.7

How did O=C(C[C@@H]1C[C@@H]2c3cc(NC(=O)Nc4ccc(C(F)(F)F)cc4)ccc3O[C@@H]2[C@@H](CO)O1)NCC1CC1 do in these assays?
PGC1a acetyl inh: 3.4; Cneo AK release: -0.5

How did CCn1cnc2cc(NCc3ccc(C)cc3)ccc21 do in these assays?
PGC1a acetyl inh: 1.3; Cneo AK release: 3.7; MITF TRPM1 HTS: 119.0*

Results for C[C@@H]1CN([C@@H](C)CO)C(=O)c2cccc(NC(=O)C3CCOCC3)c2O[C@H]1CN(C)CC1CCCCC1 ?
PGC1a acetyl inh: -0.6; Cneo AK release: -3.7

How did c1ccc(Cc2nnc(-c3ccccc3)o2)cc1 do in these assays?
Cneo AK release: -1.8; Wnt act: 56.2*

How did Nc1ccc(Oc2cc(N)cc(Oc3ccccc3)c2)cc1 do in these assays?
Cneo AK release: 0.0; MITF TRPM1 HTS: 86.6*; Wnt act: inconclusive

Results for CCCN(CCC)c1ncnc2c1cnn2-c1ccc(OC)cc1 ?
PGC1a acetyl inh: 6.3; Cneo AK release: -4.5; MITF TRPM1 HTS: 128.3*

How did O=C(NC(=S)Nc1ccc(O)cc1)C1CCCC1 do in these assays?
PGC1a acetyl inh: 3.8; Cneo AK release: -1.5; MITF TRPM1 HTS: 25.0; Wnt act: 21.9

How did CO[C@H]1CN(C)C(=O)c2ccc(NC(=O)Nc3cccc(F)c3)cc2OC[C@@H](C)N(C(=O)C2CC2)C[C@@H]1C do in these assays?
PGC1a acetyl inh: 7.5

Results for CCc1nonc1NC(=O)c1oc2cc(C)c(Cl)cc2c1C ?
PGC1a acetyl inh: -9.9; Cneo AK release: -0.3; MITF TRPM1 HTS: 32.8; Wnt act: -0.3

Results for CCOC(=O)c1sc(-c2ccc(OC)cc2)cc1N ?
PGC1a acetyl inh: 8.9; Cneo AK release: -5.5; MITF TRPM1 HTS: 99.0*

How did Cc1c(Cl)cccc1NC(=S)NCCc1ccc(Cl)cc1 do in these assays?
PGC1a acetyl inh: -10.5; Cneo AK release: 113.1*; Wnt act: -0.5

What do the screens show for `O=C(CSc1ccsc1[N+](=O)[O-])NCc1ccco1`?
MITF TRPM1 HTS: -4.6; Wnt act: 32.9*

What do the screens show for `O=C(COc1ccc(Br)cc1Cl)NC1CCCCC1`?
MITF TRPM1 HTS: 88.4*; Wnt act: 23.3

Results for Cc1occc1C(=O)N/N=C/c1ccc2c(c1)OCO2 ?
PGC1a acetyl inh: -1.1; MITF TRPM1 HTS: 7.9; Wnt act: 38.1*

What do the screens show for `C[C@H](NC(=O)C[C@H]1CC[C@H](NC(=O)CN2CCOCC2)[C@H](CO)O1)c1ccccc1`?
PGC1a acetyl inh: 10.0; Cneo AK release: 16.8
